# Reference: ChEMBL document CHEMBL4477159, “Anti-inflammatory Actions of (+)-3'α-Angeloxy-4'-keto-3',4'-dihydroseselin (Pd-Ib) against Dextran Sulfate Sodium-Induced Colitis in C57BL/6 Mice” (J Nat Prod, 2016)
# Active and inactive are the calls of the source. No cut-off for these calls is given here.
# Experiments:
# [1] = test system: Mus musculus; test: Antiinflammatory activity in DSS-induced C57BL/6 mouse acute colitis model assessed as lowering of disease activity index at 300 mg/kg administered by oral gavage from day 5 to day 12 measured on day 13 relative to DSS-treated control; type: functional, organism-based
# Outline: (§1)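 Colitis induced in C57BL/6 mice with 2.0% (w/v) DSS in drinking water for 5 days; controls got distilled water. Saline vehicle, Pd-Ib (30, 60 or 120 mg/kg/day) or SASP (300 mg/kg/day) given by gavage through day 12. Weight, stool consistency and bleeding monitored daily. DAI combines weight-loss, stool and bleeding scores. On day 13, colon measured from ileo-cecal junction to anal verge. n = 8, mean ± SD.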
# [2] = test system: Mus musculus; test: Antiinflammatory activity in DSS-induced C57BL/6 mouse acute colitis model assessed as lowering of IL-6 level at 300 mg/kg administered by oral gavage from day 5 to day 12 measured on day 13; type: functional, organism-based
# Outline: (§2)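 Colon tissue from DSS-colitis mice dosed by gavage (day 13 harvest) homogenized in lysis buffer and spun at 16000g, 4 °C, 15 min. Cytokines in supernatant measured by multiplex bead immunoassay and reported as pg/mL. Protein determined by Bradford with BSA standard. n = 8, mean ± SD.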
# [3] = test system: Mus musculus; test: Antiinflammatory activity in DSS-induced C57BL/6 mouse acute colitis model assessed as protection against mucosal injury at 300 mg/kg administered by oral gavage from day 5 to day 12 measured on day 13 by hematoxylin/eosin staining-based microscopic analysis; type: functional, organism-based
# Outline: (§3)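 DSS colitis (2% w/v, 5 days) with daily gavage of saline, Pd-Ib (30–120 mg/kg) or SASP (300 mg/kg) through day 12; sacrifice day 13. Colons rinsed in ice-cold PBS, fixed overnight in 4% paraformaldehyde, paraffin-embedded. 5 μm sections H&E stained and graded on a 0–10 histological scale. n = 8, mean ± SD.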
# [4] = test system: Mus musculus; test: Antiinflammatory activity in DSS-induced C57BL/6 mouse acute colitis model assessed as lowering of IL-17A level at 300 mg/kg administered by oral gavage from day 5 to day 12 measured on day 13; type: functional, organism-based; outline: as §2
# [5] = test system: Mus musculus; test: Downregulation of elevated p-p38 level in colon homogenate of DSS-induced C57BL/6 mouse acute colitis model administered by oral gavage from day 5 to day 12 measured on day 13 by Western blot analysis; type: functional, organism-based
# Outline: (§4)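 Colonic tissue extracts from DSS-colitis mice gavaged through day 12 and sacrificed day 13. Lysed in RIPA buffer (pH 7.4) with phosphatase/protease inhibitors, run on 10% SDS-PAGE and immunoblotted for STAT3, p-STAT3, p38 and p-p38. Blots stripped and reprobed for β-actin as loading control.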
# [6] = target: MAP kinase p38 (Mus musculus) (UniProt P47811+O08911+Q9WUI1+Q9Z1B7); test: Inhibition of LPS-induced p38 phosphorylation in mouse RAW264.7 cells at 5 to 40 ug/ml after 24 hrs by Western blot analysis; type: cell-based
# Outline: (§5)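 RAW264.7 macrophages (DMEM, 10% FBS, 37 °C, 5% CO2) treated with LPS 1 μg/mL alone or with Pd-Ib 5, 10, 20 or 40 μg/mL for 24 h. Lysates in RIPA buffer, 10% SDS-PAGE, immunoblotted for phospho and total STAT3, JNK, ERK and p38; β-actin loading control.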
# [7] = test system: Mus musculus; test: Antiinflammatory activity in DSS-induced C57BL/6 mouse acute colitis model assessed as reduction in loss of body weight at 30 to 60 mg/kg administered by oral gavage after 9 days of induction; type: functional, organism-based; outline: as §1
# [8] = test system: Mus musculus; test: Antiinflammatory activity in DSS-induced C57BL/6 mouse acute colitis model assessed as lowering of IFN-gamma level administered by oral gavage from day 5 to day 12 measured on day 13; type: functional, organism-based; outline: as §2
# [9] = test system: Mus musculus; test: Antiinflammatory activity in DSS-induced C57BL/6 mouse acute colitis model assessed as lowering of TNF-alpha level administered by oral gavage from day 5 to day 12 measured on day 13; type: functional, organism-based; outline: as §2
# [10] = test system: Mus musculus; test: Antiinflammatory activity in DSS-induced C57BL/6 mouse acute colitis model assessed as lowering of disease activity index at 120 mg/kg administered by oral gavage from day 5 to day 12 measured on day 13 relative to DSS-treated control; type: functional, organism-based; outline: as §1
# [11] = test system: Mus musculus; test: Antiinflammatory activity in DSS-induced C57BL/6 mouse acute colitis model assessed as reduction in loss of body weight at 120 mg/kg administered by oral gavage after 9 days of induction; type: functional, organism-based; outline: as §1
# [12] = test system: Mus musculus; test: Antiinflammatory activity in DSS-induced C57BL/6 mouse acute colitis model assessed as lowering of NO production at 30 to 120 mg/kg administered by oral gavage from day 5 to day 12 measured on day 13 by Griess assay; type: functional, organism-based
# Outline: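 On day 13 after DSS colitis and gavage dosing, frozen colon weighed and homogenized in 0.5% hexadecyltrimethylammonium bromide (100 mg tissue/mL). Spun at 16000g, 4 °C, 15 min. Supernatant nitrite measured with Griess reagent. n = 8, mean ± SD.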
# [13] = test system: Mus musculus; test: Antiinflammatory activity in DSS-induced C57BL/6 mouse acute colitis model assessed as lowering of IL-6 level administered by oral gavage from day 5 to day 12 measured on day 13; type: functional, organism-based; outline: as §2
# [14] = test system: Mus musculus; test: Antiinflammatory activity in DSS-induced C57BL/6 mouse acute colitis model assessed as attenuation of shortening of colon length at 60 to 120 mg/kg administered by oral gavage from day 5 to day 12 measured on day 13; type: functional, organism-based; outline: as §1
# [15] = test system: Mus musculus; test: Downregulation of elevated p-STAT3 level in colon homogenate of DSS-induced C57BL/6 mouse acute colitis model administered by oral gavage from day 5 to day 12 measured on day 13 by Western blot analysis; type: functional, organism-based; outline: as §4
# [16] = test system: Mus musculus; test: Antiinflammatory activity in DSS-induced C57BL/6 mouse acute colitis model assessed as lowering of IL-17A level administered by oral gavage from day 5 to day 12 measured on day 13; type: functional, organism-based; outline: as §2
# [17] = test system: Mus musculus; test: Antiinflammatory activity in DSS-induced C57BL/6 mouse acute colitis model assessed as increase of IL-10 level at 30 to 120 mg/kg administered by oral gavage from day 5 to day 12 measured on day 13 relative to DSS-treated control; type: functional, organism-based
# [18] = test system: RAW264.7; test: Inhibition of LPS-induced IL-6 production in mouse RAW264.7 cells at 40 ug/ml after 24 hrs by ELISA; type: functional, cell-based
# Outline: (§6)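 RAW264.7 cells incubated 24 h with Pd-Ib (0, 5, 10, 20, 40 μg/mL), with or without LPS 1 μg/mL. IL-6 in the culture supernatant quantified by ELISA.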
# [19] = test system: Mus musculus; test: Antiinflammatory activity in DSS-induced C57BL/6 mouse acute colitis model assessed as protection against mucosal injury at 120 mg/kg administered by oral gavage from day 5 to day 12 measured on day 13 by hematoxylin/eosin staining-based microscopic analysis; type: functional, organism-based; outline: as §3
# [20] = target: Signal transducer and activator of transcription 3 (Mus musculus) (UniProt P42227); test: Inhibition of LPS-induced STAT3 phosphorylation in mouse RAW264.7 cells at 40 ug/ml after 24 hrs by Western blot analysis; type: cell-based; outline: as §5
# Sequence of Signal transducer and activator of transcription 3 (Mus musculus) (P42227 whole entry): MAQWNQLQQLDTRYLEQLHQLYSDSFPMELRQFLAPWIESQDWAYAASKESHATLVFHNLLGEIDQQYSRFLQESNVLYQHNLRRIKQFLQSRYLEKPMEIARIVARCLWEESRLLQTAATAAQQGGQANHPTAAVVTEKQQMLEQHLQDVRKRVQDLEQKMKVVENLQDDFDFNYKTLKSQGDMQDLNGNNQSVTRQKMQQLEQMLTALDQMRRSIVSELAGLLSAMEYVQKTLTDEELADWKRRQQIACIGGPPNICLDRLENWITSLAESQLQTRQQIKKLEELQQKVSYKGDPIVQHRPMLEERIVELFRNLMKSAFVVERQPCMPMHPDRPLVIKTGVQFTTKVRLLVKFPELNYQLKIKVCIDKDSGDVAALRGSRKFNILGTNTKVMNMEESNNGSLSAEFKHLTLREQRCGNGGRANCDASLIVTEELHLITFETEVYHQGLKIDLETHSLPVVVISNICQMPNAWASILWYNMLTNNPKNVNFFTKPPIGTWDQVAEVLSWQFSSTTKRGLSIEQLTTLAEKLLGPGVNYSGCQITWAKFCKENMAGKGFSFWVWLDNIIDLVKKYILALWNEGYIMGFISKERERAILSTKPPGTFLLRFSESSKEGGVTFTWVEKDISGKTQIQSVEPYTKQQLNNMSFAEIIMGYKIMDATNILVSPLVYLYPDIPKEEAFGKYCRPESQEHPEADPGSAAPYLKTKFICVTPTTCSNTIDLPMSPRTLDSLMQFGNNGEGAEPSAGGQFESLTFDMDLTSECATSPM
# [21] = test system: RAW264.7; test: Inhibition of LPS-induced JNK phosphorylation in mouse RAW264.7 cells at 5 to 40 ug/ml after 24 hrs by Western blot analysis; type: cell-based; outline: as §5
# [22] = test system: Mus musculus; test: Antiinflammatory activity in DSS-induced C57BL/6 mouse acute colitis model assessed as increase of IL-4 level at 30 to 120 mg/kg administered by oral gavage from day 5 to day 12 measured on day 13 relative to DSS-treated control; type: functional, organism-based; outline: as §2
# [23] = test system: Mus musculus; test: Antiinflammatory activity in DSS-induced C57BL/6 mouse acute colitis model assessed as lowering of histological score at 30 to 120 mg/kg administered by oral gavage from day 5 to day 12 measured on day 13 by hematoxylin/eosin staining-based microscopic analysis; type: functional, organism-based; outline: as §3
# [24] = test system: RAW264.7; test: Inhibition of LPS-induced IL-6 production in mouse RAW264.7 cells at 5 to 20 ug/ml after 24 hrs by ELISA; type: functional, cell-based; outline: as §6
# [25] = test system: RAW264.7; test: Inhibition of LPS-induced ERK phosphorylation in mouse RAW264.7 cells at 5 to 40 ug/ml after 24 hrs by Western blot analysis; type: cell-based; outline: as §5
# [26] = target: Signal transducer and activator of transcription 3 (Mus musculus) (UniProt P42227); test: Inhibition of LPS-induced STAT3 phosphorylation in mouse RAW264.7 cells at 20 ug/ml after 12 hrs by Western blot analysis; type: cell-based
# Outline: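 RAW264.7 cells given LPS 1 μg/mL with or without Pd-Ib 20 μg/mL for 0–24 h, then harvested and lysed. p-STAT3 and β-actin detected by Western blot.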
# [27] = test system: Mus musculus; test: Antiinflammatory activity in DSS-induced C57BL/6 mouse acute colitis model assessed as lowering of MPO activity in colon homogenate at 30 to 120 mg/kg administered by oral gavage from day 5 to day 12 measured on day 13; type: functional, organism-based
# Outline: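 Mice given DSS colitis and gavage treatment as above, sacrificed day 13. MPO activity in colon homogenate taken from the rate of optical density change; one unit gives an OD change of 1.0/min at 25 °C. Normalized to colon wet weight, expressed as units/mg tissue. n = 8.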
smiles,measurement,setting,value
O=C(O)c1cc(/N=N/c2ccc(S(=O)(=O)Nc3ccccn3)cc2)ccc1O,Activity,[1],Active
same,Activity,[2],Active
same,Activity,[3],Active
same,Activity,[4],Active
C/C=C(/C)C(=O)O[C@H]1C(=O)c2c(ccc3ccc(=O)oc23)OC1(C)C,Activity,[5],Dose-dependent effect
same,inhibition,[6],Active
same,Activity,[7],inactive
same,Activity,[8],Dose-dependent effect
same,Activity,[9],Dose-dependent effect
same,Activity,[10],Active
same,Activity,[11],Active
same,Activity,[12],Active
same,Activity,[13],Dose-dependent effect
same,Activity,[14],Active
same,Activity,[15],Dose-dependent effect
same,Activity,[16],Dose-dependent effect
same,Activity,[17],inactive
same,inhibition,[18],inactive
same,Activity,[19],Active
same,inhibition,[20],Active
same,inhibition,[21],Active
same,Activity,[22],Active
same,Activity,[23],Active
same,inhibition,[24],Active
same,inhibition,[25],inactive
same,inhibition,[26],Active
same,Activity,[27],Active
